In ChEMBL document CHEMBL6177922, “Antibacterial activity of the structurally novel C-2 amine-substituted analogues based on quinoxaline” (RSC Med Chem, 2025):
≈ marks a conversion by molar mass, not a printed value. Calls of active or inactive are those of the source. The calls are words filed in the database; no cut-off is given here.

Columns and labels:
[1] = system: Staphylococcus aureus; assay: Antibiofilm activity against Methicillin-resistant Staphylococcus aureus assessed as reduction in number of viable cells at 3 times MIC incubated for 24 hrs; assay type: functional, organism-based
Outline: (§1)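 Biofilm eradication: mid-log MRSA at 2 × 10^6 CFU mL-1 grown 48 h to form biofilms, then washed with PBS. Biofilms exposed to compound at MIC, 2× or 3× MIC for 24 h; medium-only control. Biofilms dispersed with trypsin–EDTA, serial 10-fold dilutions plated, colonies counted after 24 h, expressed as log10 CFU mL-1.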

[2] = system: Staphylococcus aureus; assay: Antibiofilm activity against Methicillin-resistant Staphylococcus aureus assessed as reduction in number of viable cells at 8 times MIC incubated for 24 hrs; assay type: functional, organism-based
[3] = system: Escherichia coli; assay: Antibiofilm activity against Escherichia coli assessed as reduction in number of viable cells at 4 times MIC incubated for 24 hrs; assay type: functional, organism-based
Outline: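 E. coli was grown to mid-log phase and adjusted to 2 × 10^6 CFU mL−1. Biofilms were grown for 48 h, then the spent medium was removed and loose cells were washed off with PBS. Compound was added at MIC, 2× MIC or 4× MIC for 24 h, with a sterile-medium control. Biofilms were dispersed with trypsin–EDTA, 10-fold dilutions were plated, and colonies were counted after 24 h as log10 CFU mL−1.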

[4] = system: Staphylococcus aureus; assay: Antibacterial activity against methicillin-resistant Staphylococcus aureus infected in Kunming mouse corneal infection model assessed as reduction in viable bacterial count at 3 mg/ml, TOP administered 3 times daily for 1 week; assay type: functional, organism-based; details: time 1.0 weeks
Outline: (§2)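 Corneal infection model: male and female Kunming mice (~20 g) immunosuppressed with daily i.p. cyclophosphamide for 3 days. Anesthetized with i.p. avertin (400 mg kg-1), corneas abraded and given 20 μL MRSA (6 × 10^7 CFU mL-1). From 24 h post-infection, treated by topical smear three times daily for one week. Controls: 5% glucose and 5% vancomycin. Six mice per group. Corneal viable counts measured.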

[5] = system: Klebsiella pneumoniae; assay: Antibacterial activity against drug-resistant Klebsiella pneumoniae assessed as reduction in bacterial growth by broth microdilution method; assay type: functional
Outline: (§3)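 Twofold serial dilution (microdilution) MIC in lysogeny broth (LB) medium against drug-resistant strains: MRSA USA300, vancomycin-resistant Enterococci, Klebsiella pneumoniae.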

[6] = system: Staphylococcus aureus; assay: Antibacterial activity against methicillin-resistant Staphylococcus aureus assessed as reduction in viable bacterial count measured after 18 hrs; assay type: functional, organism-based
[7] = Cytotoxicity against human HEK293 cells assessed as inhibition of cell growth incubated for 24 hrs by MTT assay; assay type: toxicity, cell-based
Outline: (§4)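 MTT assay with 24 h exposure of cells to the samples. IC50 is the concentration giving 50% growth inhibition, reported as mean ± S.D. of three independent experiments.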

[8] = system: Escherichia coli; assay: Antibacterial activity against drug sensitive Escherichia coli DH5alpha assessed as reduction in bacterial growth by broth microdilution method; assay type: functional
Outline: (§5)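 MICs were determined by standard twofold serial broth microdilution in lysogeny broth (LB) medium.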

[9] = system: MCF7; assay: Cytotoxicity against human MCF7 cells assessed as inhibition of cell growth incubated for 24 hrs by MTT assay; assay type: functional, cell-based; details: MCF7, 24 h; outline: as §4
[10] = Cytotoxicity against human HK-2 cells assessed as inhibition of cell growth incubated for 24 hrs by MTT assay; assay type: toxicity, cell-based; outline: as §4
[11] = system: Escherichia coli; assay: Antibacterial activity against Escherichia coli measured for 15 days; assay type: functional, organism-based; details: time 15.0 day
Outline: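 E. coli was serially subcultured in fresh medium, starting from the initial MIC. The MIC was redetermined every 24 h. A reference antibiotic was tested in parallel by twofold dilution. The regimen ran for 24 days in total.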

[12] = system: Enterococcus; assay: Antibacterial activity against vancomycin-resistant Enterococcus assessed as reduction in bacterial growth by broth microdilution method; assay type: functional; outline: as §3
[13] = system: Staphylococcus aureus; assay: Antibacterial activity against methicillin-resistant Staphylococcus aureus assessed as reduction in viable bacterial count at 2 to 4 times MIC measured after 18 hrs; assay type: functional, organism-based
[14] = system: Staphylococcus aureus; assay: Antibacterial activity against methicillin-resistant Staphylococcus aureus USA300 assessed as reduction in bacterial growth by broth microdilution method; assay type: functional; outline: as §3
[15] = system: Escherichia coli; assay: Bactericidal activity against Escherichia coli assessed as inhibition of bacterial growth at 3 times MIC incubated for 24 hrs by time kill assay; assay type: functional, organism-based
Outline: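 Time-kill assay: E. coli was precultured for […] at 37 °C and adjusted to about 2 × 10^6 CFU mL−1. It was exposed to 3× MIC at 37 °C with shaking. Samples were taken at 0.5–13 h, serially 10-fold diluted in PBS and plated on Mueller–Hinton agar, and colonies were counted after 24 h at 37 °C. Run in duplicate.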

[16] = system: Escherichia coli; assay: Antibiofilm activity against Escherichia coli assessed as reduction in number of viable cells at 8 times MIC incubated for 24 hrs; assay type: functional, organism-based
[17] = system: Staphylococcus aureus; assay: Bactericidal activity against methicillin-resistant Staphylococcus aureus assessed as reduction in colony forming unit at 3 times MIC […] by time kill assay; assay type: functional
[18] = system: Staphylococcus aureus; assay: Antibacterial activity against drug sensitive Staphylococcus aureus RN4220 assessed as reduction in bacterial growth by broth microdilution method; assay type: functional; outline: as §5
[19] = system: Bacillus subtilis; assay: Antibacterial activity against drug sensitive Bacillus subtilis 168 assessed as reduction in bacterial growth by broth microdilution method; assay type: functional; outline: as §5
[20] = Plasma protein binding in dog assessed as unbound fraction measured after 4 hrs by rapid equilibrium dialysis based LC-MS/MS analysis; assay type: ADME, cell-free, Canis lupus familiaris
Outline: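 Rapid equilibrium dialysis of dog plasma against PBS pH 7.4 across an 8000 MWCO membrane. A 10 mM stock was diluted 1:50 with water and added to the plasma side, with sarolaner as control. Plates were shaken for 4 h at 37 °C. Proteins were precipitated with ACN and both chambers quantified by LC-MS/MS. % free = buffer/plasma concentration × 100; % bound = 100 − % free. n = 4.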

[21] = system: Staphylococcus aureus; assay: Antibacterial activity against methicillin-resistant Staphylococcus aureus infected in Kunming mouse corneal infection model assessed as reduction in viable bacterial count at 6 mg/ml, TOP administered 3 times daily for 1 week; assay type: functional, organism-based; details: time 1.0 weeks; outline: as §2
[22] = system: Cell membrane; assay: Induction of cell membrane integrity in Escherichia coli assessed as increase in K+ efflux at 3 times MIC by absorption spectrophotometric analysis; assay type: subcellular
Outline: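 Mid-log E. coli (6 h culture) was suspended to about 2 × 10^6 CFU mL−1 in 10 mM HEPES pH 7.3 plus 5 mM glucose (1:1). Cells were incubated with 3× MIC at 37 °C for various times, with a PBS control. Supernatant K+ was measured by atomic absorption spectrophotometry. Run in duplicate.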

[23] = system: Staphylococcus aureus; assay: Bactericidal activity against methicillin-resistant Staphylococcus aureus at 2 times MIC incubated for 24 hrs by time kill assay; assay type: functional, organism-based
Outline: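 Time-kill: MRSA grown 24 h at 37 °C, adjusted to ~2 × 10^6 CFU mL-1, exposed at 2× or 3× MIC with shaking at 37 °C. Aliquots taken at 0.5–13 h, serially diluted 10-fold in PBS, plated on Mueller–Hinton agar, counted after 24 h at 37 °C. Duplicate.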

[24] = system: Staphylococcus aureus; assay: Antibiofilm activity against Methicillin-resistant Staphylococcus aureus assessed as reduction in number of viable cells at 2 times MIC incubated for 24 hrs; assay type: functional, organism-based; outline: as §1
[25] = system: Staphylococcus aureus; assay: Antibacterial activity against methicillin-resistant Staphylococcus aureus assessed as increase in number of bacteria at 2 times MIC measured at 3 hrs; assay type: functional, organism-based
Outline: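 Cells washed three times in sterile saline by centrifugation, moved to fresh TSB at 37 °C. Viable counts plated on TSB agar at 2–17 h. PCE = t − c, the time for a 1-log rise in treated versus control. Run twice.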

[26] = system: Escherichia coli; assay: Bactericidal activity against Escherichia coli at 2 to 3 times MIC incubated for 24 hrs by time kill assay; assay type: functional, organism-based

Structure (SMILES): CC(C)(C)c1ccc(CCNc2nc3ccccc3nc2N)cc1
- Activity [1]: Active
- Activity [2]: Active
- Activity [3]: Active
- Activity [4]: inactive
- MIC [5]: 128 µg/mL (≈ 399 µM)
- Activity [6]: Dose-dependent-effect
- IC50 at 24 h [7]: 129 µg/mL (≈ 403 µM)
- MIC [8]: 4 µg/mL (≈ 12.5 µM)
- IC50 [9]: 72.5 µg/mL (≈ 226 µM)
- IC50 at 24 h [10]: 146 µg/mL (≈ 454 µM)
- Activity [11]: Active
- MIC [12]: > 128 µg/mL
- Activity [13]: Active
- MIC [14]: 8 µg/mL (≈ 25 µM)
- Activity [15]: Active
- Activity [16]: Active
- Activity [17]: >6 log10CFU/ml
- MIC [18]: 4 µg/mL (≈ 12.5 µM)
- MIC [19]: 8 µg/mL (≈ 25 µM)
- fraction unbound at 4 h [20]: 0.0731
- Activity [21]: Active
- Activity [22]: Active
- Activity [23]: inactive
- Activity [24]: Active
- Activity [25]: Active
- Activity [26]: inactive
